Results on 17 variants are retold here after the RNAGym collection of RNA variant scans (doi:10.1126/science.aae0568).

B1: tRNA (parent)
chain: GUUCCGUUGGCGUAAUGGUAACGCGUCUCCCUCCUAAGGAGAAGACUGCGGGUUCGAGUCCCGUACGGAACG

Fewer inactive variants are shown than the library holds.

The variants in this series derive from B1. The experiment in a line: yeast fitness relative to wild type (ratio to wild type); higher = fitter; tRNA-Arg(CCU), competitive growth, 37 C, YPD. In short, it runs like this: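 Genotype frequency changes were the basis for Darwinian fitness relative to wild type. The frequencies came from 100-nucleotide paired-end sequencing of gene amplicons from the start population and each end population of pooled yeast strains with tRNA-Arg(CCU) gene variants at the native locus. Competition ran in YPD at 37°C for 24 hours in six replicates, genotypes needed ≥ 100 starting reads, and estimates < 0.5 were set to 0.5.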
With G67C, the yeast fitness amounted to 0.986.
On to G67A, for which the yeast fitness came to 0.951.
Next, G67U: 0.918; C66U A70U: 0.923; A65U G67C: 0.64.
G68U A69C: the yeast fitness turned out to be 0.817.
In the case of C66A G68A, the yeast fitness amounted to 0.695.
For the variant A65G C66U, the yeast fitness was 0.993.
In the case of A65G C66A, the yeast fitness worked out at 0.716.
Regarding C66G G67U, the yeast fitness turned out to be 0.63.
As to C66G G67C, the yeast fitness came out at 0.733.
Turning to G67U G68C, the yeast fitness was 0.773.
Next, G67U A69U: 0.887; A65U A70G: 1.05.
For G67C G68U, the yeast fitness was 0.676.
Turning to A65U C66U, the yeast fitness is 0.818.
Take G67A G68C: the yeast fitness was determined as 0.819.
